The sample as a whole holds a higher share of hits than the screen did.
CHOP UPR activ: apoptotic UPR (CHOP) activation | CHO-CHOP luciferase reporter, luminescence; percent of tunicamycin response over DMSO baseline | activation, % at 10 µM | 330,000 tested, 0.34% active | AID 449763;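 active = at 10 µM dose, activation of 40% or more, normalized to positive control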
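Test system: CHO CHOP reporter cells. Input: 500 CHO-CHOP cells per well. Medium: F12 with 10% FBS. Technique: luciferase luminescence. Measure: percent activation relative to tunicamycin control. Dosing: 10 µM compound, 0.5% DMSO. Timing: 16-18 h cell attachment, then 6 h compound exposure, 37 °C.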
XBP1 UPR activ: activators of adaptive arm of unfolded protein response (XBP1); CHO-XBP1 luciferase reporter, IRE1-XBP1 UPR activation, luminescence; percent of tunicamycin response, DMSO as zero; activation, % at 20 µM; 330,000 tested, 0.33% active;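 active = versus positive control, 20 µM dose yields 30% or more activation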
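Material: CHO-XBP1 cells stably carrying IRE1-XBP1-driven luciferase reporter | Medium: F12 with 10% serum | Compound dosing: 20 µM single concentration, DMSO 1% | Incubation: Overnight seeding at 37 °C, 6 h compound treatment at 37 °C | Detection: Steady-Glo luminescence read | Read-out basis: % activation of reporter signal versus tunicamycin and DMSO controls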
iPSC survival up: hiPSC single-cell survival enhancement. 360,000 tested, 0.044% active. survival enhancement, % at 20 µM. ATPlite luminescence; 100% = ROCK inhibitor wells, 0% = DMSO; in the data active = survival enhancement above about 18%;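 note: cells exposed to compounds for 16 hours before the ATP read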
CHOP inh: CHOP inhibition in unfolded protein response; CHO-K1 CHOP-promoter luciferase, tunicamycin-induced, 15-18 h; inhibition, % at 10 µM; 220,000 tested, 3.8% active;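 active = compounds that reduced the stress-induced luciferase reporter signal by more than about 70% of percent inhibition, limit read from the data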
Cardio protect: myocardial damage modulation in H9c2 cells; H9c2 cardiomyocytes, H2O2 injury protection, ATPLite, 2 h; protection from H2O2 cell death, % at 20 µM; 360,000 tested, 0.63% active; AID 588492;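 active = compounds giving at least 50% protection of heart cells from peroxide-induced death in the single-dose screen, raw or plate-pattern-corrected value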
A number is an active result; i = inactive; nt = no result shown.

SMILES	CHOP UPR activ	XBP1 UPR activ	iPSC survival up	CHOP inh	Cardio protect
CC(C)CCNc1nc2c(c(=O)n(Cc3cccc(F)c3)c(=O)n2C)n1C	i	i	i	71	i
CCc1nc2c(cnn2-c2ccc(F)cc2)c(=O)n1-c1ccc(N2CCC(C)CC2)cc1	i	i	i	78.9	i
O=C(Nc1nnc(COc2ccccc2)s1)C1CCN(S(=O)(=O)c2ccc(Cl)cc2)CC1	i	i	i	80.1	i
O=C1Nc2cc(Cl)ccc2C1(N1CCNCC1)C(F)(F)F (stereo not given)	i	i	i	80.1	i
Brc1csc(C=Nc2ccc3c(c2)OCCOCCOCCOCCO3)c1	i	i	i	i	i
CCC(=O)N1CCN(c2ccc(Cl)cc2NC(=O)Cc2ccc(Cl)cc2)CC1	i	i	i	80	i
O=C(Cc1ccc(Cl)cc1Cl)Nc1cccc(S(=O)(=O)Nc2ccccc2F)c1	i	i	i	86.9	i
COc1ccccc1-c1nnc(SCC(=O)Nc2c(Cl)cccc2Cl)o1	i	i	i	i	i
COc1ccc(Nc2c(CCc3ccccc3)nc3nc(C)cc(C)n23)cc1	nt	nt	i	nt	nt
COC(=O)[C@@]1(Sc2ccc(C)cc2)CC(=O)N(C(=O)CCc2ccccc2)[C@@H]1c1ccccc1	nt	nt	i	nt	nt
O=C(/C=C/c1cccc(Cl)c1)OCC(=O)c1ccc[nH]1	nt	nt	i	nt	i
CCOc1ccc(CNC(=O)CN2C(=O)CSc3ccc(S(=O)(=O)N4CCOCC4)cc32)cc1	nt	nt	i	nt	i
CCNC(=S)N/N=C/c1cn(Cc2ccccc2F)c2ccccc12	i	i	i	77	i
CNS(=O)(=O)c1ccc(CNC[C@H]2O[C@@H](n3ccc(N)nc3=O)[C@H](O)[C@@H]2O)cc1	nt	nt	i	nt	i
O=C(CN1CCN(Cc2ccccc2)CC1)Nc1ccc([N+](=O)[O-])cc1C(=O)Nc1ccccc1F	i	i	i	i	50.9
N#C/C(=C(/O)CN1CCCCC1)c1nc(-c2ccc(Cl)cc2)cs1	i	i	i	i	i
OC(CON=C1c2ccccc2-c2ccccc21)CN1CCNCC1 (stereo not given)	i	i	i	i	i
Cc1ccc(N(CC(=O)N/N=C/c2cc(C)n(-c3ccccc3)c2C)S(C)(=O)=O)c(C)c1	i	i	i	73	i
Cc1ccc(-c2cc(-c3ccco3)c3c(N)c(C(=O)NN)oc3n2)cc1	i	i	i	i	i
COc1ccc(CCNC(=O)c2ccncc2)cc1OC	i	i	i	i	i
COc1ccc(-c2cc(NC(C)=O)c3ncc(-c4ccc(OC)c(OC)c4)n3c2)cc1OC	nt	nt	i	nt	66.8
Cc1ccc(C)c(NC(=O)C(Sc2nc3ccc(C)cc3[nH]2)c2ccccc2)c1 (stereo not given)	i	i	i	73.2	i
COCCNC(=O)C1(C)CCCN(Cc2cccc(OC(=O)c3ccccc3)c2)C1 (stereo not given)	nt	nt	i	nt	i
Cc1cccc(/C=C2\CCC(=C3SCCCS3)C2=O)c1	i	i	i	78	i
COc1ccc(NS(=O)(=O)c2cc(NC(=O)Cc3n[nH]c(=O)c4ccccc34)ccc2OC)cc1	nt	nt	i	nt	70
SMILES	CHOP UPR activ	XBP1 UPR activ	iPSC survival up	CHOP inh	Cardio protect
CCc1cccc(NC(=O)CS(=O)Cc2nc(-c3ccc(C)cc3)oc2C)c1 (stereo not given)	i	i	i	92.8	i
Cc1ccc2nc(SCC(=O)Nc3cc(C(C)(C)C)nn3-c3ccccc3)[nH]c2c1	i	i	i	72	i
CCOC(=O)C1(C)CCCN(C(=O)C(c2ccccc2)c2ccccc2)C1 (stereo not given)	nt	nt	i	nt	i
Cc1sc(-c2ccccn2)nc1OC(=O)c1ccc(F)cc1F	nt	nt	i	i	i
COc1ccc(/C=C2\SC(=O)N(CC(=O)NNC(=O)c3ccccc3O)C2=O)cc1	i	i	i	78	i
CCCCN1C(=O)c2ccc(C(=O)NCCN3C(=O)S/C(=C\c4cccnc4)C3=O)cc2C1=O	i	i	i	76.3	i
CC(=O)Nc1cc(-c2ccc(N)nc2)cn2c(-c3cccc(C(F)(F)F)c3)cnc12	nt	nt	i	nt	i
Cc1cc(-c2csc(N)n2)c(C)n1CCC(C)C	i	i	i	79	i
O=C(COC(=O)CCc1nc2ccccc2c(=O)[nH]1)NC(c1ccccc1)c1ccccc1	i	i	i	i	58.6
O=C(CNC(=O)C(c1ccccc1)c1ccccc1)N/N=C/c1ccc(O)cc1O	i	i	i	i	56.5
CCCCN(C=O)c1c(CC)nc2c(OCc3cccc(Cl)c3)cccn12	nt	nt	i	nt	i
CCC(=O)Nc1ccc(C(=O)OCc2ccc(Cl)c(Cl)c2)cc1	i	i	i	89	i
CCOC(=O)c1ccc(NC(=O)c2cccc(S(=O)(=O)N3c4ccccc4CC3C)c2)s1 (stereo not given)	i	i	i	71	i
O=C1NC(Cc2ccccc2)c2nc3cc(F)ccc3c(=O)n2-c2ccccc21 (stereo not given)	i	i	nt	nt	nt
O=C(Nc1ccccc1)NN(C(=O)CCl)c1ccccc1	i	i	i	nt	i
CCc1ccc(OCC(=O)NC(=S)Nc2cccc(CO)c2)c(Br)c1	i	i	i	83.1	i
O=C(N/N=C/c1cc(Br)cc(Br)c1O)c1cccc(N2CCCC2=O)c1	i	i	i	i	52
Cc1ccc(-c2n[nH]c(=S)n2/N=C/C=C\c2ccccc2[N+](=O)[O-])cc1	i	i	i	90.6	i
Cc1ccc(-c2nnn(CC(=O)N(c3cccc(O)c3)C(C(=O)NC(C)(C)C)c3cccs3)n2)o1 (stereo not given)	i	i	i	i	i
O=P(NC1CCCCC1)(c1ccccc1)c1ccccc1	nt	nt	i	nt	i
